This test can be described thus: Binding affinity to Mycobacterium tuberculosis FabB C171Q mutant expressed in Mycobacterium smegmatis MC2 155 by intrinsic tryptophan fluorescence quenching-based fluorimetric method. An outline of the steps: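 Kd by quenching of intrinsic tryptophan fluorescence (excitation 280 nm, emission 337 nm). Inhibitor stocks in DMSO or buffer were titrated into 1 μM His-tag-purified enzyme in 50 mM Tris-HCl, 150 mM NaCl, 1 mM DTT, pH 8.5. mtFabB was expressed in M. smegmatis MC²155; saFabF was expressed in E. coli BL21(DE3) pLysS.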
`C=C/C(C)=C/[C@@]1(C)SC(=O)C(C)=C1O` [THIOLACTOMYCIN] registered a Ki of 175 µM. Consider `C=C/C(C)=C/[C@@]1(C)SC(=O)C=C1OCC(=O)NCCNC(=O)OC(C)(C)C`, for which the Ki is more than 200 µM.

The compound `C=C/C(C)=C/[C@@]1(C)SC(=O)C=C1OCC(=O)NCCN=[N+]=[N-]` had a Ki of more than 200 µM.
